This is an account of results in ChEMBL document CHEMBL4513216, “Probing the Open Global Health Chemical Diversity Library for Multistage-Active Starting Points for Next-Generation Antimalarials” (ACS Infect Dis, 2020).

Each structure is given as a SMILES string.

This data set in a line: Toxicity liver stage against HepG2, at 10uM. It is filed as cell-based. Further details: test concentration 10 uM, cell line HepG2-A16-CD81EGFP. The note with it: human, HepG2-A16-CD81EGFP cells; read-out: INHIBITION
Put shortly: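 Uninfected HepG2-A16-CD81EGFP cells, 3 × 10^3 per well, 1536-well, plated on prespotted compound at 10 μM final, parasite-free screening media added to match infected plates; puromycin 10 μM positive, DMSO 0.5% negative; run in parallel with 48 h PbLuc assay at 37 °C, 5% CO2; viability by CellTiter-Glo luminescence, normalized to controls.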
On to `Cc1ccc(CN2C[C@H](OCCN(C)C)[C@H]3COC[C@H]32)o1`, for which the cytotoxicity at 10 µM was found to be 1.6%.

Consider `c1cnc(NCc2nnn3c2CN(Cc2ccsc2)CCC3)nc1`, for which the cytotoxicity at 10 µM was found to be 10.8%.

Turning to `COc1ccc(CN(C)CCS(=O)(=O)c2ccc(Cl)cc2)cc1OC`, the cytotoxicity at 10 µM came out at 2.68%.

For `COc1ccc(C)cc1CN(Cc1nc(C)c(C)o1)C1CCN(C)C1` (configuration not stated), the cytotoxicity at 10 µM is -3.41%.

For `COCc1noc(-c2ccc(N3CCCC3c3ccc(F)cc3)nc2)n1` (configuration not stated), the cytotoxicity at 10 µM was determined as 5.79%.

As to `CCCn1ccc(C(=O)N2CCC(C)CC2)n1`, the cytotoxicity at 10 µM is -7.01%.

As for `Cc1cc(C2CCCN(CCS(=O)(=O)c3ccccc3)C2)n[nH]1` (configuration not stated), the cytotoxicity at 10 µM is -16.7%.

For the molecule `O=C(Nc1ccc(F)c(Br)c1)N1CCCC1`, the cytotoxicity at 10 µM was found to be 2.32%.

With `CC(=O)C1(c2ccccc2)CCN(C(=O)c2ccc3nnnn3c2)CC1`, the cytotoxicity at 10 µM stood at 20.1%.

As for `COCCN1CCC2(CC1)CC(NC(=O)CN(C)C)c1ccccc1O2` (configuration not stated), the cytotoxicity at 10 µM amounted to 0.169%.

For `Cn1cnnc1C1CCCN(C(=O)c2n[nH]c3ccccc23)C1` (configuration not stated), the cytotoxicity at 10 µM was 0.914%.

For the molecule `Cc1cc(CN2C[C@@H]3COC[C@]3(CN(C)C)C2)no1`, the cytotoxicity at 10 µM came to 4.81%.

On to `Cc1ccc(-c2nc(CNC3CCc4ncnn4C3)no2)cc1` (configuration not stated), for which the cytotoxicity at 10 µM was -1.43%.

Turning to `O=C(c1c[nH]c(=O)cn1)N1C[C@H]2CC[C@@H](C1)N(Cc1ccccc1)C2`, the cytotoxicity at 10 µM was -126%.

As for `O[C@@H]1CCN(c2ccc3c(Cl)ccnc3c2F)C1`, the cytotoxicity at 10 µM stood at 2.12%.

For the molecule `Cc1cn(CC(=O)NC2CCN(CC3CC3)CC2)c2ccccc12`, the cytotoxicity at 10 µM came out at 0.951%.

`Cc1cc(CN2Cc3ccccc3CC2c2nnc(C)o2)on1` (configuration not stated): the cytotoxicity at 10 µM was -0.962%.

`CSCCCNC(=O)C(c1ccccc1C)N(C)C` (configuration not stated): the cytotoxicity at 10 µM amounted to 4.68%.

On to `COCCN(CCOC)C(=O)c1cn(C(C)(C)C)c2ncccc12`, for which the cytotoxicity at 10 µM is -1.14%.

Turning to `CC(C)Cc1cc(C(=O)NCCN2CCCS2(=O)=O)[nH]n1`, the cytotoxicity at 10 µM was -7.39%.

`Cc1csc(CN2CC[C@H]3C[C@H](c4ccncn4)O[C@@H]3C2)n1`: the cytotoxicity at 10 µM is -148%.

With `CN(Cc1nnc(C2CC2)n1C)S(=O)(=O)c1ccccc1C#N`, the cytotoxicity at 10 µM stood at 14.9%.

In the case of `CC(=O)N1CCC(c2cnc(NC3CCOCC3)cn2)CC1`, the cytotoxicity at 10 µM is -3.73%.

`COc1ccc(NC(=O)c2ccco2)c(N2CCN(C(C)=O)CC2)n1`: the cytotoxicity at 10 µM is -10.2%.

Consider `COc1ccc(CN2CCC(O)(CN3CCCCC3)C2)c(C)c1` (configuration not stated), for which the cytotoxicity at 10 µM amounted to 7.5%.

For the molecule `Cc1cc(CNC(=O)NCCOc2ccc(F)c(F)c2)on1`, the cytotoxicity at 10 µM was 16.3%.

Consider `Cc1nc(Nc2ncccn2)cc(C2CCCN2C(C)C)n1` (configuration not stated), for which the cytotoxicity at 10 µM was -17.3%.

With `COC(=O)CCC(=O)N1CCCC2(CCCN2Cc2cccc(F)c2)C1` (configuration not stated), the cytotoxicity at 10 µM was -104%.

Consider `CCC1CN(C(=O)COc2ccc(NC(C)=O)cc2)CCO1` (configuration not stated), for which the cytotoxicity at 10 µM was -9.4%.

As to `Cc1nc2cc(=O)[nH]n2c(C)c1CNC(=O)c1cnn(C(C)(C)C)c1`, the cytotoxicity at 10 µM is -4.01%.

As to `COc1ccccc1C1CNCCN1C(C)=O` (configuration not stated), the cytotoxicity at 10 µM amounted to 3.6%.

`Cc1cc(C(=O)N2C[C@@H]3CCCO[C@@H]3[C@H](N3CCOCC3)C2)c(C)[nH]1`: the cytotoxicity at 10 µM came to 4.5%.

With `CCC[C@H]1CN(c2nc(CO)cs2)C[C@@H]1NC(=O)C1(COC)CC1`, the cytotoxicity at 10 µM is -2.87%.

On to `CC(C)NC(=O)N1CCN(CC2CC2)c2ncccc2C1`, for which the cytotoxicity at 10 µM is -108%.

In the case of `CCOc1ccc(SCCS(=O)(=O)CC)cc1`, the cytotoxicity at 10 µM is -2.91%.

With `C=C(C)CNC(=O)C1CCCN(C2CCN(C(C)C)CC2)C1` (configuration not stated), the cytotoxicity at 10 µM was -0.454%.

For the molecule `CCOC(=O)NC(CNC(=O)c1cccnc1SC)CC(C)C` (configuration not stated), the cytotoxicity at 10 µM is 6.68%.

Turning to `c1ccc(CCN2CCOC(Cn3cccn3)C2)nc1` (configuration not stated), the cytotoxicity at 10 µM is -4.48%.

In the case of `COCc1ncc(CN2CCC(Oc3ccc(OC)cc3)CC2)cn1`, the cytotoxicity at 10 µM is -5.72%.

Take `CCOCCN1CCN(C(C)c2nc(C3CC3)no2)CC1` (configuration not stated): the cytotoxicity at 10 µM was -4.51%.

With `Cc1[nH]c(C2(N)CCCCC2)nc(=O)c1C`, the cytotoxicity at 10 µM is -0.846%.

Regarding `CCOC(=O)N1CCN(C(=O)Cn2ccc3ncccc3c2=O)CC1`, the cytotoxicity at 10 µM was -4.99%.

On to `Cc1cc2c(cc1C)C(NCc1nnc3n1CCCCC3)CCCO2` (configuration not stated), for which the cytotoxicity at 10 µM stood at 0.873%.

Take `Cc1cc(CN2CCCC2)cc(Oc2ccc3c(c2)CC(CN)O3)c1` (configuration not stated): the cytotoxicity at 10 µM stood at 0.298%.

As for `CCS(=O)(=O)N1CCC2(CN(c3cc(OC)ncn3)C2)C1`, the cytotoxicity at 10 µM was determined as 0.325%.

Take `O=C(NCCn1nc2ccccn2c1=O)c1cc[nH]n1`: the cytotoxicity at 10 µM was 3.45%.

Take `CS(=O)(=O)NC1CCCN(C(=O)NCc2cc[nH]n2)C1` (configuration not stated): the cytotoxicity at 10 µM was determined as 4.14%.

Take `CCc1c(O)nc(SCC(=O)Nc2ccccc2)n(C(C)CC)c1=O` (configuration not stated): the cytotoxicity at 10 µM came to 0.585%.

Regarding `COCC1COCCC12CCN(S(=O)(=O)c1ccccc1)CC2` (configuration not stated), the cytotoxicity at 10 µM turned out to be 0.242%.

With `CC(C)c1cc(NC(=O)CNC2CCc3nc(C(C)C)nn3C2)on1` (configuration not stated), the cytotoxicity at 10 µM turned out to be 0.246%.

For `CN(CCn1ccc2ccccc21)C(=O)CS(C)(=O)=O`, the cytotoxicity at 10 µM is -8.14%.

`Cc1ccccc1OCCn1cnc2oc(C)c(C(=O)O)c2c1=O`: the cytotoxicity at 10 µM turned out to be 11%.

In the case of `CC(C)c1noc(C(C)Nc2nccc(CCC(F)(F)F)n2)n1` (configuration not stated), the cytotoxicity at 10 µM is 2.08%.

Turning to `COCCN(Cc1ccccc1)c1cc(C)ncn1`, the cytotoxicity at 10 µM amounted to 7.41%.

Consider `Cc1cc(N(C)C)nc(N2CCn3c(C)nnc3C2)n1`, for which the cytotoxicity at 10 µM was -5.14%.

In the case of `CCCN(C(=O)c1ccc(-n2ccnn2)cc1)c1cccnc1`, the cytotoxicity at 10 µM was determined as 13.8%.

Turning to `COc1ccc2c(c1)OCC(Cc1ccc(CN)cn1)C2` (configuration not stated), the cytotoxicity at 10 µM was -1.84%.

As to `Cc1cc(C(=O)NCCN2CCCCC2)nn1C(C)(C)C`, the cytotoxicity at 10 µM was -3%.

For `Cc1ccc(NC(=O)CN2CCCNC2=O)c(SC(F)(F)F)c1`, the cytotoxicity at 10 µM was -1.96%.

As to `O=C(c1ccsc1)N1C[C@H](N2CCOCC2)[C@@H]2OCCC[C@@H]21`, the cytotoxicity at 10 µM was determined as 8.28%.

On to `Cc1ccc(-c2csc3c(=O)[nH]c(N4CCCC(C(=O)O)C4)nc23)cc1` (configuration not stated), for which the cytotoxicity at 10 µM is -68%.

For the molecule `Cc1cc(NC(=O)N2CCN(C)CC2C)n(CCC#N)n1` (configuration not stated), the cytotoxicity at 10 µM came out at 2.35%.

`COc1c(C2CCCN2C(=O)c2cccn2C)c(C)nn1C` (configuration not stated): the cytotoxicity at 10 µM was -1.88%.

With `c1cc(CN2CCO[C@H]3[C@H](OCC4CCOCC4)CC[C@@H]32)co1`, the cytotoxicity at 10 µM was -117%.

On to `CC(=O)N1CCCCC1c1nnc2n1CCNC2` (configuration not stated), for which the cytotoxicity at 10 µM worked out at 14.7%.

For `CN(C)C(=O)COC[C@@]12CCC[C@@H]1CNC2`, the cytotoxicity at 10 µM was determined as 0.903%.

Take `NCCc1nc(N(Cc2nccs2)C2CC2)c2ccccc2n1`: the cytotoxicity at 10 µM was -16.1%.

With `CCOc1c(C(N)=O)cn(C)c1-c1nc2cc(NC(C)=O)ccc2n1C`, the cytotoxicity at 10 µM was -46.9%.

As to `Cc1ccsc1C(=O)N1CC(C(=O)NCC2CC2)C2(CCOCC2)C1` (configuration not stated), the cytotoxicity at 10 µM is 0.955%.

For `NC(=O)c1nnn(-c2ccc(Cl)cc2)n1`, the cytotoxicity at 10 µM was determined as 8.99%.

For the molecule `CC(C)CC(NC(=O)c1ccn(C)c(=O)c1)c1cccs1` (configuration not stated), the cytotoxicity at 10 µM turned out to be 1.67%.

Regarding `CCOC1CCN(CC(=O)Nc2oc(C)c3c(C)n[nH]c(=O)c23)CC1`, the cytotoxicity at 10 µM is -14.4%.
